{"data": "Measured values collected from several papers", "target": "Mu-type opioid receptor (OPRM1, Homo sapiens, UniProt P35372)", "effect on": "ligand displacement", "note": "Compare with care: the assays were run in different laboratories."}
{"SMILES": "N#Cc1cc(Cn2c(N3CCCC3)nc3ccccc32)ccc1F", "conditions": "10 µM", "inhibition": "-6.78%"}
{"SMILES": "CCN(Cc1ccccc1C(F)(F)F)C(=O)C1CCN(S(=O)(=O)c2ccc3[nH]ncc3c2)CC1", "test": "radioligand", "conditions": "10 µM", "inhibition": "5%"}
{"SMILES": "COc1cc(NC(C)=O)c(Cl)cc1C(=O)Nc1nccs1", "conditions": "10 µM", "inhibition": "-5.3%"}
{"SMILES": "O=C(Nc1ccc(S(=O)(=O)N2CCC(Cl)CC2)cc1)c1ccc([N+](=O)[O-])o1", "test": "radioligand", "conditions": "10 µM", "inhibition": "1%"}
{"SMILES": "COc1ccc(-n2nc(OCCCN3CCCCC3)ccc2=O)cc1", "conditions": "1 µM", "inhibition": "45.8%"}
{"SMILES": "CCN(CC)c1ccc(C2Nc3ccc(C(=O)c4ccccc4)cc3NC3=C2C(=O)CC(C)(C)C3)cc1 (centres unmarked)", "test": "radioligand", "conditions": "10 µM", "inhibition": "9%"}
{"SMILES": "O=C1N=C(N2CCCCN2)S/C1=C\\c1ccc(F)cc1O", "test": "radioligand", "conditions": "10 µM", "inhibition": "< 10%"}
{"SMILES": "O=C(c1ccc(Cl)cc1)N(Cc1ccccc1)C1CCCCC1", "conditions": "10 µM", "inhibition": "10.9%"}
{"SMILES": "CCCNc1nc2ccccc2n1Cc1ccc(Cl)cc1", "conditions": "10 µM", "inhibition": "12.4%"}
{"SMILES": "CN1CCN(CCCOc2ccc(=O)n(-c3ccc(Cl)c(Cl)c3)n2)CC1", "conditions": "1 µM", "inhibition": "17.2%"}
{"SMILES": "Ic1cccc2cnccc12", "test": "radioligand", "conditions": "10 µM", "inhibition": "-4%"}
